Laboratory results: ChEMBL document CHEMBL3112409, “A novel class of ion displacement ligands as antagonists of the αIIbβ3 receptor that limit conformational reorganization of the receptor” (Bioorg Med Chem Lett, 2014)
Activity calls are given as the source filed them. The calls are words filed in the database; no cut-off is given here. Positions of bridges follow the written chain, without caps; N, C: chain ends. Non-standard residues stand in square brackets, D forms with d. Residues, ends and D or L forms follow the SMILES beside them. hArg = N=C(N)NCCCC[C@H](N)C(=O)O; Mpa = O=C(O)CCS

How the values were obtained:
[1] = Antiplatelet activity in platelet (unknown origin) assessed as inhibition of platelet aggregation; assay type: functional, cell-based
[2] = target: T1, Integrin alpha-IIb/beta-3 (Homo sapiens) (UniProt P05106+P08514); experiment: Inhibition of […] receptor (unknown origin) assessed as inhibition of platelet adhesion at 1 uM
[3] = target: T1, Integrin alpha-IIb/beta-3 (Homo sapiens); experiment: Inhibition of […] receptor (unknown origin) assessed as inhibition of platelet adhesion at 100 uM
[4] = target: T1, Integrin alpha-IIb/beta-3 (Homo sapiens); experiment: Inhibition of […] receptor (unknown origin) assessed as inhibition of platelet adhesion at 50 uM
[5] = Oral bioavailability in dog at 26.5 to 53 mg/kg; assay type: ADME, organism-based, Canis lupus familiaris; details: in vivo
[6] = Clearance in dog at 53 mg/kg, po; assay type: ADME, organism-based, Canis lupus familiaris; parameters: dose 53 mg/kg, route oral; details: in vivo
[7] = Clearance in dog at 26.5 mg/kg, po; assay type: ADME, organism-based, Canis lupus familiaris; parameters: dose 26.5 mg/kg, route oral; details: in vivo
[8] = Clearance in dog at 26.5 mg/kg, iv; assay type: ADME, organism-based, Canis lupus familiaris; parameters: dose 26.5 mg/kg, route intravenous; details: in vivo
[9] = system: Canis familiaris; experiment: Volume of distribution in dog at 53 mg/kg, po; assay type: ADME, organism-based, Canis lupus familiaris; parameters: dose 53 mg/kg, route oral; details: in vivo
[10] = system: Canis familiaris; experiment: Volume of distribution in dog at 26.5 mg/kg, po; assay type: ADME, organism-based, Canis lupus familiaris; parameters: dose 26.5 mg/kg, route oral; details: in vivo
[11] = AUC (infinity) in dog at 53 mg/kg, po; assay type: ADME, organism-based, Canis lupus familiaris; parameters: time infinity, dose 53 mg/kg, route oral; details: plasma
[12] = Volume of distribution in dog at 26.5 mg/kg, iv; assay type: ADME, organism-based, Canis lupus familiaris; parameters: dose 26.5 mg/kg, route intravenous; details: in vivo
[13] = AUC (infinity) in dog at 26.5 mg/kg, po; assay type: ADME, organism-based, Canis lupus familiaris; parameters: time infinity, dose 26.5 mg/kg, route oral; details: plasma
[14] = AUC (infinity) in dog at 26.5 mg/kg, iv; assay type: ADME, organism-based, Canis lupus familiaris; parameters: time infinity, dose 26.5 mg/kg, route intravenous; details: plasma
[15] = Terminal elimination rate constant in dog at 53 mg/kg, po; assay type: ADME, organism-based, Canis lupus familiaris; parameters: dose 53 mg/kg, route oral; details: in vivo
[16] = Terminal elimination rate constant in dog at 26.5 mg/kg, po; assay type: ADME, organism-based, Canis lupus familiaris; parameters: dose 26.5 mg/kg, route oral; details: in vivo
[17] = Terminal elimination rate constant in dog at 26.5 mg/kg, iv; assay type: ADME, organism-based, Canis lupus familiaris; parameters: dose 26.5 mg/kg, route intravenous; details: in vivo
[18] = Elimination half life in dog at 53 mg/kg, po; assay type: ADME, organism-based, Canis lupus familiaris; parameters: dose 53 mg/kg, route oral; details: in vivo, read-out: beta t1/2
[19] = Elimination half life in dog at 26.5 mg/kg, iv; assay type: ADME, organism-based, Canis lupus familiaris; parameters: dose 26.5 mg/kg, route intravenous; details: in vivo, read-out: beta t1/2
[20] = Elimination half life in dog at 26.5 mg/kg, po; assay type: ADME, organism-based, Canis lupus familiaris; parameters: dose 26.5 mg/kg, route oral; details: in vivo, read-out: beta t1/2
[21] = Cmax in dog at 53 mg/kg, po; assay type: ADME, organism-based, Canis lupus familiaris; parameters: dose 53 mg/kg, route oral; details: in vivo
[22] = Cmax in dog at 26.5 mg/kg, po; assay type: ADME, organism-based, Canis lupus familiaris; parameters: dose 26.5 mg/kg, route oral; details: in vivo
[23] = Tmax in dog at 53 mg/kg, po; assay type: ADME, organism-based, Canis lupus familiaris; parameters: dose 53 mg/kg, route oral; details: in vivo
[24] = Cmax in dog at 26.5 mg/kg, iv; assay type: ADME, organism-based, Canis lupus familiaris; parameters: dose 26.5 mg/kg, route intravenous; details: in vivo
[25] = Tmax in dog at 26.5 mg/kg, iv; assay type: ADME, organism-based, Canis lupus familiaris; parameters: dose 26.5 mg/kg, route intravenous; details: in vivo
[26] = Tmax in dog at 26.5 mg/kg, po; assay type: ADME, organism-based, Canis lupus familiaris; parameters: dose 26.5 mg/kg, route oral; details: in vivo
[27] = system: Liver microsome; experiment: Intrinsic clearance in rat liver microsomes; assay type: ADME
[28] = target: hERG (KCNH2) (Homo sapiens, UniProt Q12809); experiment: Inhibition of human ERG channel at 25 uM
[29] = Intrinsic clearance in mouse liver microsomes; assay type: ADME, Microsome
[30] = Thermodynamic solubility of the compound at pH 8.5 by CLND method; assay type: physicochemical; details: buffer
Procedure, shortened: (§1)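 Triplicate solubility measurements in aqueous buffer at the pH named in each line. Quantified by chemiluminescent nitrogen detection (CLND) and reported in μg/mL. An LC method was also run alongside.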

[31] = Thermodynamic solubility of the compound at pH 12 by CLND method; assay type: physicochemical; details: buffer; procedure, shortened: as §1
[32] = Thermodynamic solubility of the compound at pH 7.4 by CLND method; assay type: physicochemical; details: buffer; procedure, shortened: as §1
[33] = Kinetic solubility of the compound at pH 12 by CLND method; assay type: physicochemical; details: buffer
[34] = Thermodynamic solubility of the compound at pH 6.6 by CLND method; assay type: physicochemical; details: buffer; procedure, shortened: as §1
[35] = Kinetic solubility of the compound at pH 7.4 by CLND method; assay type: physicochemical; details: buffer
[36] = Kinetic solubility of the compound at pH 8.5 by CLND method; assay type: physicochemical; details: buffer
[37] = Kinetic solubility of the compound at pH 6.6 by CLND method; assay type: physicochemical; details: buffer
[38] = Metabolic stability in mouse plasma after 60 mins; assay type: ADME, cell-free; details: read-out: Stability
Procedure, shortened: (§2)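 Stability in mouse plasma run in triplicate; percent remaining read at 15, 60 and 120 min.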

[39] = Metabolic stability in mouse plasma after 120 mins; assay type: ADME, cell-free; details: read-out: Stability; procedure, shortened: as §2
[40] = Metabolic stability in mouse plasma after 15 mins; assay type: ADME, cell-free; details: read-out: Stability; procedure, shortened: as §2
[41] = target: T1, Integrin alpha-IIb/beta-3 (Homo sapiens); details: 10 uM
[42] = Fraction unbound in whole blood (unknown origin); assay type: ADME, tissue-based
[43] = Fraction unbound in plasma (unknown origin); assay type: ADME, cell-free
[44] = Metabolic stability in mouse hepatocytes assessed as compound remaining after 120 mins; assay type: ADME, cell-based, Hepatocyte; details: read-out: Stability
[45] = target: Integrin alpha-V/beta-3 (Homo sapiens) (UniProt P05106+P06756); experiment: Antagonist activity at alphaVbeta3 receptor (unknown origin); assay type: protein-complex assay
[46] = system: Liver microsome; experiment: Intrinsic clearance in human liver microsomes; assay type: ADME
Procedure, shortened: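 Liver microsomal stability run in parallel for mouse, rat and human microsomes. Intrinsic clearance reported in μL/min/mg protein, with microsomal half-life in min.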

Sequence of hERG (KCNH2) (Q12809 whole entry): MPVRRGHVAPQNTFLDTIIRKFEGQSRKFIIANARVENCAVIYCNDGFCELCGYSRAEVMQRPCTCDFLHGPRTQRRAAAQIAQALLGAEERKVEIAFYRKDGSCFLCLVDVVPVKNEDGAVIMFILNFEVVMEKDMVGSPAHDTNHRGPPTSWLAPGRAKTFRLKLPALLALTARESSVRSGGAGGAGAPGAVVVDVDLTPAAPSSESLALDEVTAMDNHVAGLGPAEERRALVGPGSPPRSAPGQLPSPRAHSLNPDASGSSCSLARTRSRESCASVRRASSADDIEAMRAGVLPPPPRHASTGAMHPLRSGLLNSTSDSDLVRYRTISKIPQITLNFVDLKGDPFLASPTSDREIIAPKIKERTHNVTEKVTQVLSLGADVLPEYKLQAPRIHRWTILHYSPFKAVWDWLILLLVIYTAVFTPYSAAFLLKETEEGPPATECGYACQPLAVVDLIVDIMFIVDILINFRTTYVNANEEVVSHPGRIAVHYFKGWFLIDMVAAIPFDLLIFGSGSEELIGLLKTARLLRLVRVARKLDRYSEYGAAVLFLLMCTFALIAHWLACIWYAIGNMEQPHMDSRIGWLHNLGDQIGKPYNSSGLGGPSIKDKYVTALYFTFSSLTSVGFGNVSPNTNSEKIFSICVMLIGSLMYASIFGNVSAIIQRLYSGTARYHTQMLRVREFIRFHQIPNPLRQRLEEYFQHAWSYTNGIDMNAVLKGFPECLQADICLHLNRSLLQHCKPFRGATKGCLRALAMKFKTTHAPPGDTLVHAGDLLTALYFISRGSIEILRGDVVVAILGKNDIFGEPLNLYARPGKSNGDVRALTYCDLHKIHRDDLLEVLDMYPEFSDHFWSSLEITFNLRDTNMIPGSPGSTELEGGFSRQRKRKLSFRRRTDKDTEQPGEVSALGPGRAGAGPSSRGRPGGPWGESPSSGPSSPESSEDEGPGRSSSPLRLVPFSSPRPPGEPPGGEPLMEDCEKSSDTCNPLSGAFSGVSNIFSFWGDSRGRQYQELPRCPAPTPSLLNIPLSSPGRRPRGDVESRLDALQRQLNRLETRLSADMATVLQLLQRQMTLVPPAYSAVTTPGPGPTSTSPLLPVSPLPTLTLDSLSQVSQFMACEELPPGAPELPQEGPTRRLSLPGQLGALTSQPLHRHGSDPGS

NCC(=O)Nc1cc(O)cc(-c2nn3c(=O)cc(N4CCNCC4)nc3s2)c1
IC50 [1]: 0.1 µM
inhibition [2]: 69%

N=C(N)NCCCC[C@@H]1NC(=O)CCSSC[C@@H](C(N)=O)NC(=O)[C@@H]2CCCN2C(=O)[C@H](Cc2c[nH]c3ccccc23)NC(=O)[C@H](CC(=O)O)NC(=O)CNC1=O [EPTIFIBATIDE] ([Mpa][hArg]GDWPC-NH2; disulfide 1-7)
IC50 [1]: 0.012 µM

CCc1nn2c(=O)c(F)c(N3CCNCC3)nc2s1
IC50 [1]: 8.3 µM
inhibition [3]: 41%

C[C@H](N)C(=O)Nc1cccc(-c2nn3c(=O)cc(N4CCNCC4)nc3s2)c1
IC50 [1]: 5.87 µM
inhibition [3]: 66%

CCc1nn2c(=O)cc(N3CCCCC3)nc2s1
IC50 [1]: > 100 µM
inhibition [3]: 23%

O=C(O)c1ccc(-c2nn3c(=O)cc(N4CCNCC4)nc3s2)cc1
IC50 [1]: 6.5 µM
inhibition [4]: 49%

NCC(=O)Nc1cc(CO)cc(-c2nn3c(=O)cc(N4CCNCC4)nc3s2)c1
IC50 [1]: 0.075 µM
inhibition [2]: 89%

CCc1nn2c(=O)cc(N3CCNCC3)nc2s1
IC50 [1]: 4 µM
bioavailability [5]: 92%
CL/F [6]: 18.7 mL/min/kg
CL/F [7]: 16.8 mL/min/kg
clearance [8]: 15.9 mL/min/kg
Vd [9]: 2.9476 L/kg
Vd [10]: 3.4669 L/kg
AUC(0-inf) [11]: 47200 ng·h/mL
Vd [12]: 2.37 L/kg
AUC(0-inf) [13]: 27200 ng·h/mL
AUC(0-inf) [14]: 28000 ng·h/mL
k el [15]: 0.000107 s⁻¹
k el [16]: 8e-05 s⁻¹
k el [17]: 0.000113 s⁻¹
half-life [18]: 1.82 h
half-life [19]: 1.7 h
half-life [20]: 2.45 h
Cmax [21]: 11900 ng/mL
Cmax [22]: 7800 ng/mL
Tmax [23]: 0.5 h
Cmax [24]: 28800 ng/mL
Tmax [25]: 0.175 h
Tmax [26]: 0.555 h

NCC(=O)Nc1cccc(-c2nn3c(=O)cc(N4CCNCC4)nc3s2)c1
CLH [27]: 2.83 µL/min/mg
inhibition at 25 µM [28]: < 5%
CLH [29]: 0.684 µL/min/mg
Therm_solubility [30]: 46.2 µg/mL
Therm_solubility [31]: > 400 µg/mL
Therm_solubility [32]: 28 µg/mL
Kinetic_solubility [33]: 43.4 µg/mL
Therm_solubility [34]: 41.8 µg/mL
Kinetic_solubility [35]: 34.6 µg/mL
Kinetic_solubility [36]: 36.1 µg/mL
Kinetic_solubility [37]: 35.8 µg/mL
remaining at 1 h [38]: 93.3%
remaining at 2 h [39]: 84.5%
remaining at 0.25 h [40]: 97.5%
inhibition [2]: 83%

O=C(O)CNc1cccc(-c2nn3c(=O)cc(N4CCNCC4)nc3s2)c1
IC50 [1]: 2 µM
inhibition [4]: 78%

NCC(=O)Nc1cc(-c2nn3c(=O)cc(N4CCNCC4)nc3s2)ccn1
IC50 [1]: 0.033 µM
inhibition [2]: 98%

CCCCS(=O)(=O)N[C@@H](Cc1ccc(OCCCCC2CCNCC2)cc1)C(=O)O
inhibition [41]: 88%

CCc1nn2c(=O)cc(N3CCOCC3)nc2s1
IC50 [1]: 49 µM
inhibition [3]: 20%

O=c1cc(N2CCNCC2)nc2sc(-c3ccccc3)nn12
IC50 [1]: 3 µM
inhibition [3]: 56%

CC(C)(C)c1nn2c(=O)cc(N3CCNCC3)nc2s1
IC50 [1]: 4 µM
inhibition [4]: 35%

O=C(O)c1cccc(-c2nn3c(=O)cc(N4CCNCC4)nc3s2)c1
IC50 [1]: 80 µM
inhibition [4]: 37%

NCC(=O)Nc1cncc(-c2nn3c(=O)cc(N4CCNCC4)nc3s2)c1 [ZALUNFIBAN]
Fu [42]: > 85%
Fu [43]: > 30%
remaining at 2 h [44]: > 95%
Activity [45]: inactive
CLH [46]: 23.2 µL/min/mg
inhibition at 25 µM [28]: < 5%
Therm_solubility [30]: > 400 µg/mL
Therm_solubility [31]: > 400 µg/mL
Therm_solubility [32]: 239.5 µg/mL
Kinetic_solubility [33]: > 57.8 µg/mL
Therm_solubility [34]: 340.4 µg/mL
Kinetic_solubility [35]: > 57.8 µg/mL
Kinetic_solubility [36]: > 57.8 µg/mL
Kinetic_solubility [37]: > 57.8 µg/mL
remaining at 1 h [38]: 99.5%
remaining at 2 h [39]: 91.7%
remaining at 0.25 h [40]: 100%
IC50 [1]: 0.045 µM
inhibition [2]: 93%

CCc1nn2c(=O)cc(N3CCN(C)CC3)nc2s1
IC50 [1]: > 100 µM
inhibition [3]: 35%
